In ChEMBL document CHEMBL1155099, “Natural products in parallel synthesis: triazole libraries of nonactic acid” (2008):
The source made the active and inactive calls.

Assays:
Assay type in all cases: functional, organism-based
Bacillus anthracis = test: Antibacterial activity against Bacillus anthracis at 1mM by almar blue dye reduction assay
Bacillus cereus = test: Antibacterial activity against Bacillus cereus at 1 mM by almar blue dye reduction assay
Method in brief: (§1)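 Single-point primary screen at 1 mM using Alamar Blue dye reduction as the growth read-out.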

Bacillus subtilis = test: Antibacterial activity against Bacillus subtilis at 1 mM by almar blue dye reduction assay; method in brief: as §1
Staphylococcus aureus = test: Antibacterial activity against Staphylococcus aureus at 1 mM by almar blue dye reduction assay; method in brief: as §1
Escherichia coli = test: Antibacterial activity against Escherichia coli at 1 mM by almar blue dye reduction assay; method in brief: as §1
Pseudomonas aeruginosa = test: Antibacterial activity against Pseudomonas aeruginosa at 1 mM by almar blue dye reduction assay; method in brief: as §1
Candida albicans = test: Antifungal activity against Candida albicans at 1 mM by almar blue dye reduction assay; method in brief: as §1
Cryptococcus neoformans = test: Antifungal activity against Cryptococcus neoformans at 1 mM by almar blue dye reduction assay; method in brief: as §1
Saccharomyces cerevisiae = test: Antifungal activity against Saccharomyces cerevisiae at 1 mM by almar blue dye reduction assay; method in brief: as §1

Measured: Activity

CC(C)NC(=O)[C@H](C)[C@H]1CCC(C[C@@H](C)n2cc(C#Cc3ccccc3[N+](=O)[O-])nn2)O1 (single isomer, unassigned)
inactive: all assays above

CCN(CC)C(=O)[C@H](C)[C@H]1CC[C@@H](C[C@@H](C)n2cc(C#Cc3ccccc3[N+](=O)[O-])nn2)O1
inactive: all assays above

C[C@H](C[C@@H]1CC[C@H]([C@@H](C)C(=O)N2CCN(CC3CCCO3)CC2)O1)n1cc(C#Cc2ccccc2[N+](=O)[O-])nn1 (some centres not stated)
inactive: all assays above

CCN(CC)C(=O)[C@H](C)[C@H]1CC[C@@H](C[C@@H](C)n2cc(C#Cc3ccc(Oc4ccccc4)cc3)nn2)O1
inactive: all assays above

CCC(=O)OCC#Cc1cn([C@H](C)CC2CCC([C@@H](C)C(=O)N(C)Cc3ccccc3)O2)nn1 (single isomer, unassigned)
inactive: all assays above

CCN(CC)C(=O)[C@H](C)[C@H]1CC[C@@H](C[C@@H](C)n2cc(C#CCOc3ccccc3)nn2)O1
inactive: all assays above

CCCCN(CC#Cc1cn([C@H](C)C[C@@H]2CC[C@H]([C@@H](C)C(=O)NC(C)C)O2)nn1)CCCC
inactive: all assays above

CC(C)NC(=O)[C@H](C)[C@H]1CC[C@@H](C[C@@H](C)n2cc(C#CCN3CCC(c4ccccc4)CC3)nn2)O1
inactive: all assays above

CCN(CC)C(=O)[C@H](C)[C@H]1CC[C@@H](C[C@@H](C)n2cc(C#CCN3CCOCC3)nn2)O1
inactive: all assays above

C[C@H](C[C@@H]1CC[C@H]([C@@H](C)C(=O)N2CCN(CC3CCCO3)CC2)O1)n1cc(C#CCN(C)CCc2ccccc2)nn1 (some centres not stated)
inactive: all assays above

CC(C)CC#Cc1cn([C@H](C)C[C@@H]2CC[C@H]([C@@H](C)C(=O)N3CCCC3)O2)nn1
inactive: all assays above

COCC#Cc1cn([C@H](C)C[C@@H]2CC[C@H]([C@@H](C)C(=O)NC(C)C)O2)nn1
inactive: all assays above

Cc1cccc(NC(=O)NCC#Cc2cn([C@H](C)CC3CCC([C@@H](C)C(=O)N4CCCC4)O3)nn2)c1 (single isomer, unassigned)
inactive: all assays above

CC(C)NC(=O)[C@H](C)[C@H]1CC[C@@H](C[C@@H](C)n2cc(C#CCC3CCCC3)nn2)O1
inactive: all assays above

CCN(CC)C(=O)[C@H](C)[C@H]1CC[C@@H](C[C@@H](C)n2cc(C#CCOc3cccc(-c4ccccc4)c3)nn2)O1
inactive: all assays above

COc1ccc(C#Cc2cn([C@H](C)C[C@@H]3CC[C@H]([C@@H](C)C(=O)NC(C)C)O3)nn2)cc1
inactive: all assays above

C[C@H](CC1CCC([C@@H](C)C(=O)N2CCCC2)O1)n1cc(C#CCCCC#N)nn1 (single isomer, unassigned)
inactive: all assays above

CCN(CC)C(=O)[C@H](C)[C@H]1CC[C@@H](C[C@@H](C)n2cc(C#CCN(C)C)nn2)O1
inactive: all assays above

CC(C)NC(=O)[C@H](C)[C@H]1CC[C@@H](C[C@@H](C)n2cc(C#CCOc3cccc(-c4ccccc4)c3)nn2)O1
inactive: all assays above

C[C@H](C[C@@H]1CC[C@H]([C@@H](C)C(=O)N(C)Cc2ccccc2)O1)n1cc(C#CCCCC#N)nn1
inactive: all assays above

C[C@H](C[C@@H]1CC[C@H]([C@@H](C)C(=O)N(C)Cc2ccccc2)O1)n1cc(C#CCOc2ccccc2)nn1
inactive: all assays above

COCC#Cc1cn([C@H](C)C[C@@H]2CC[C@H]([C@@H](C)C(=O)N(C)Cc3ccccc3)O2)nn1
inactive: all assays above

C[C@H](C[C@@H]1CC[C@H]([C@@H](C)C(=O)N2CCCC2)O1)n1cc(C#CCN(C)CCc2ccccc2)nn1
inactive: all assays above
